Experimental data reported in ChEMBL document CHEMBL1141357, “Bioactive polychlorinated bibenzyls from the liverwort Riccardia polyclada” (J Nat Prod, 2007).

How the values were obtained:
Artemia salina = assay: Toxicity against brine shrimp by lethality test; assay type: organism-based; conditions: in vivo
Cladosporium herbarum [1] = assay: Growth inhibition of Cladosporium herbarum at 0.07 mg after 72 hrs; assay type: functional; conditions: read-out: IZ
In short: (§1)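 TLC bioautography with a given dose applied per spot. Plates were sprayed with Cladosporium herbarum spores (5 × 10^5 cfu) in 4% malt extract medium. Growth-inhibition zones were read after 72 h at 27 °C.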

Spodoptera littoralis = assay: Antifeedant activity against Spodoptera littoralis larvae at 10 ug/disk by disk-choice assay; assay type: functional
In short: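 Disk-choice feeding test with fifth-instar Spodoptera littoralis larvae at 10 µg/disk. Read-out is FR50: treated area eaten divided by 50% of the untreated area, scored when half of the untreated area had been eaten.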

Cladosporium herbarum [2] = assay: Growth inhibition of Cladosporium herbarum at 0.05 mg after 72 hrs; assay type: functional; conditions: read-out: IZ; in short: as §1
Cladosporium herbarum [3] = assay: Growth inhibition of Cladosporium herbarum at 0.25 mg after 72 hrs; assay type: functional; conditions: read-out: IZ; in short: as §1

Compound	LC50 (Artemia salina) [ppm]	zone of inhibition at 70 µg/disc (Cladosporium herbarum [1]) [mm]	FR50 (Spodoptera littoralis)	zone of inhibition at 50 µg/disc (Cladosporium herbarum [2]) [mm]	zone of inhibition at 250 µg/disc (Cladosporium herbarum [3]) [mm]
COc1ccc(CCc2c(Cl)ccc(O)c2Cl)cc1Cl	0.42	12	0.63	–	–
COc1ccc(CCc2c(Cl)cc(Cl)c(O)c2Cl)cc1Cl	1.71	–	–	0	–
Oc1ccc(CCc2c(Cl)cc(Cl)c(O)c2Cl)cc1Cl	2.39	20	0.43	–	–
CC(=O)N1CCN(c2ccc(OC[C@H]3CO[C@](Cn4ccnc4)(c4ccc(Cl)cc4Cl)O3)cc2)CC1 [KETOCONAZOLE]	14.9	–	–	–	15
COc1ccc(CCc2c(Cl)ccc(O)c2Cl)cc1	0.44	–	–	22	–
